Measured values gathered from unrelated publications.
Lines come from different studies, so protocols differ.
Target: Dual specificity mitogen-activated protein kinase kinase 1 (MAP2K1, Homo sapiens, UniProt Q02750)

SMILES | observed | mode | method | cells | concentration | measurement | value
CCOc1cc(-c2nncn2C)ccc1Nc1ncc2cc(C)nc(NCC(C)(C)C)c2n1 | enzyme activity | inhibitor | FRET | – | 1 µM | inhibition | 16%
Cn1cnc(Br)c1C1=CN(c2ncnc3[nH]cnc23)CCS1 | enzyme activity | inhibitor | radiometric | – | 2 µM | inhibition | 16.9%
CC(C)c1ccc(NC(=O)c2cccs2)c(-c2nc3ccccc3[nH]c2=O)c1 | enzyme activity | inhibitor | – | – | 1 µM | activity vs control | 112%
COc1cc2ncnc(Nc3ccc(Oc4ccccc4)cc3C)c2cc1OC | enzyme activity | inhibitor | – | – | 1 µM | inhibition | 11%
CN(C)C1CCN(CC#Cc2nn(C3CCCC3)c3nc(NCc4ccccc4)ncc23)C1 (centres unmarked) | enzyme activity | inhibitor | FRET | – | 1 µM | inhibition | 9%
O=C(O)[C@@H]1[C@@H](Cn2nnc3ccccc3c2=O)CC[C@H]1C(=O)c1ccc(OCCC2CCOCC2)cc1 | cell-free assay | – | competition with immobilised ligand | – | 1 µM | remaining binding | 81%
Nc1ncnc2occ(-c3ccc(NC(=O)Nc4cc(C(F)(F)F)ccc4F)cc3)c12 | cell-free assay | inhibitor | – | – | 20 µM | remaining signal | 9.3%
Cc1cc(-n2nc(Cc3cc(F)cc(C(F)(F)F)c3)nc2C)ccc1C(N)=O | cell-free assay | – | competition with immobilised ligand | – | 1 µM | remaining binding | 100%
Cc1ccc(NC(=O)c2ccc(CN3CCN(C)CC3)cc2)cc1Nc1nc(-c2cccnc2)cs1 | cell-free assay | – | – | – | 0.5 µM | remaining signal | 111%
CCN(CC)CCNC(=O)c1c(C)[nH]c(/C=C2\C(=O)Nc3ccc(F)cc32)c1C | enzyme activity | inhibitor | – | – | 0.3 µM | inhibition | 36%
FC(F)c1nc2ccccc2n1-c1nc(N2CCOCC2)nc(N2CCOCC2)n1 | enzyme activity | inhibitor | – | – | 10 µM | remaining activity | 83%
O=C(Nc1cnn(-c2csc(C(=O)NC3COC3)c2)c1)Nc1c(F)cccc1Cl | enzyme activity | inhibitor | – | – | 5 µM | remaining activity | 107%
CN(c1ncccc1CNc1nc(Nc2ccc3c(c2)CC(=O)N3)ncc1C(F)(F)F)S(C)(=O)=O | enzyme activity | inhibitor | – | – | 1 µM | inhibition | 77.1%
CNCc1ccc(-c2cc(-c3nc(-c4ccc(S(=O)(=O)C(C)C)cc4)cnc3N)on2)cc1 | enzyme activity | inhibitor | – | – | 2 µM | inhibition | 6%
CN(C(=O)c1ccccc1)c1cc(N(C)c2ccc3c(c2)CCc2ccc(C(=O)NCCN4CCOCC4)cc2C3=O)ccc1F | cell-free assay | – | competition with immobilised ligand | – | 1 µM | remaining binding | 100%
CCN(CC)Cc1cc(Nc2ccnc3cc(Cl)ccc23)ccc1O | cell-free assay | – | competition with immobilised ligand | – | 10 µM | remaining binding | 96%
CNCc1ccccc1-c1csc([C@H](C)Nc2nc(C)nc3cc(OC)c(OC)cc23)c1 | cell-free assay | – | competition with immobilised ligand | – | 1 µM | remaining binding | 100%
Cc1[nH]c(/C=C2\C(=O)Nc3ccc(F)cc32)c(C)c1C(=O)N[C@H]1CCN(C(=O)N(C)C)C1 | enzyme activity | inhibitor | – | – | 1 µM | remaining activity | 59%
CCN1CCN(Cc2ccc(NC(=O)c3ccc(C)c(Oc4ccnc5[nH]ccc45)c3)cc2C(F)(F)F)CC1 | target engagement in cells | inhibitor | chemoproteomics | Huh-7 | 1 µM | inhibition | -41.7%
Nc1cnc(N2CCc3cc(S(=O)(=O)Nc4c(F)cc(Cl)cc4F)cc(N4CCCC4=O)c32)nc1 | cell-free assay | – | competition with immobilised ligand | – | 1 µM | remaining binding | 100%
